Assay results of several laboratories.
Each line is one published result; the experiments were not run side by side.
Target: Serine/threonine-protein kinase ULK1 (ULK1, Homo sapiens, UniProt O75385)
Residues used in one study (O75385 1-1050): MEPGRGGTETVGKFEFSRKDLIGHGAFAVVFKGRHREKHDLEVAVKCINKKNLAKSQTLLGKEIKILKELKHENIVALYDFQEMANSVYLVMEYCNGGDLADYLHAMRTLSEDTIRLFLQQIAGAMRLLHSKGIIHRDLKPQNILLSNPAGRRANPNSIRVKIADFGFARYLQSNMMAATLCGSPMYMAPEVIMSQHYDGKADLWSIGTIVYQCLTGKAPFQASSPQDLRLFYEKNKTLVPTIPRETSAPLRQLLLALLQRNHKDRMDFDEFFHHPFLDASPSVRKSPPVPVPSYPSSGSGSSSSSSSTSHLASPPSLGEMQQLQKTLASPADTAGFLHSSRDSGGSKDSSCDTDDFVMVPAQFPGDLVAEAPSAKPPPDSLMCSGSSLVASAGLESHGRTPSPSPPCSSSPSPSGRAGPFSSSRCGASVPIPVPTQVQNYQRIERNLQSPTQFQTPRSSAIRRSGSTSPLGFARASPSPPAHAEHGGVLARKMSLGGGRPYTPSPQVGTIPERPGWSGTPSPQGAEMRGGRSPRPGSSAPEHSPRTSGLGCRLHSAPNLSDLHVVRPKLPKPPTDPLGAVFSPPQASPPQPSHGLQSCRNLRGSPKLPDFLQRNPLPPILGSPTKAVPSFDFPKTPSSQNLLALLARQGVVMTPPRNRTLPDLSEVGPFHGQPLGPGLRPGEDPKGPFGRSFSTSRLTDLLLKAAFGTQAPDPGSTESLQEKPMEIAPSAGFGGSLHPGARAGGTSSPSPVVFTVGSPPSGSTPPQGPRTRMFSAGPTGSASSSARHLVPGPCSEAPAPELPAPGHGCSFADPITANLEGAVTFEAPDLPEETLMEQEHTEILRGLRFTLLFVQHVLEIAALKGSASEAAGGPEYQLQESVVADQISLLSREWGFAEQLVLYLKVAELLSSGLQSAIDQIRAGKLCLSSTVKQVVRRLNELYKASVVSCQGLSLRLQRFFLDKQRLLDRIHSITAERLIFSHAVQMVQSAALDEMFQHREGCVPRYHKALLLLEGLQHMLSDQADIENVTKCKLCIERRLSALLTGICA

SMILES | observed | mode | method | tested at | endpoint | result
C[C@H]1CC[C@H](n2c3cnccc3c3cnc(Nc4ccc5c(n4)CCN(C(=O)CO)C5)nc32)CC1 | cell-free assay |  |  | 1 µM | remaining signal | 94%
C=CC(=O)N1CCC([C@@H]2CCNc3c(C(N)=O)c(-c4ccc(Oc5ccccc5)cc4)nn32)CC1 | enzyme activity | inhibitor |  | 1 µM | inhibition | 0%
C1=C/COCc2cc(ccc2OCCN2CCCC2)Nc2nccc(n2)-c2cccc(c2)COC/1 | cell-free assay |  |  | 0.1 µM | remaining signal | 90%
Cc1cc(S(=O)(=O)N[C@H]2CC[C@H](CN3CCN(c4ccc(C5CCC(=O)NC5=O)cc4F)CC3)CC2)ccc1Nc1ncc(C(F)(F)F)c(N2CCC[C@](C)(O)C2)n1 (stereo partly drawn) | binding |  | competition with immobilised ligand | 1 µM | remaining binding | 5.7%
COc1ccc2[nH]c3c4[nH]c5ccc(OC)cc5c4c4c(c3c2c1)C(=O)NC4=O | binding |  |  | 1 µM | remaining binding | 100%
CO[C@@H]1[C@H](N(C)C(=O)c2ccccc2)C[C@H]2O[C@]1(C)n1c3ccccc3c3c4c(c5c6ccccc6n2c5c31)C(=O)NC4 | enzyme activity | inhibitor |  | 1 µM | inhibition | 7%
C[C@]1(O)CCCN(c2nc(Nc3ccc(S(=O)(=O)N[C@H]4CC[C@H](CN5CCN(c6ccc(C7CCC(=O)NC7=O)cc6F)CC5)CC4)cc3F)ncc2C(F)(F)F)C1 (stereo partly drawn) | binding |  | competition with immobilised ligand | 1 µM | remaining binding | 49%
COc1ccc2oc(-c3ccc4nc(N)oc4c3)c/c(=N\c3ccccc3NC(=O)CCN)c2c1 | binding |  |  | 1 µM | remaining binding | 99%
CCCCC(=O)Nc1ccc(-c2ccc3ncn(CCC)c(=O)c3c2)cn1 | binding |  | competition with immobilised ligand | 0.5 µM | remaining binding | 94%
